From PMC3640342 (Pharmaceutical research, 2013)
Several values for one entry are separate records, joined by “and”; a condition that tells them apart may be missing. Equal values may be shown once. Read-outs that look alike come from different tables or passages of the source.

Legend:
Media solubility = assay type: physicochemical; conditions: media used in the cell-based assays, 10% FBS
human liver microsomes [1] = assay: Hepatic microsomal stability, human; assay type: in vitro ADME; conditions: 1 μM
Outline: (§1)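 Liver microsomes from mouse, rat or human (~0.5 mg/mL final) were incubated at 37°C with test compound at 1 μM final (0.6% ACN, 0.01% DMSO) in PBS pH 7.4 ± 0.05% PS80, with 1 mM NADPH or PBS.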

[2] = Solubility at pH 2, pH 7.4 and in FaSSIF; assay type: physicochemical; conditions: pH 7.4 (phosphate) buffer, room temperature overnight
rat liver microsomes = assay: Hepatic microsomal stability, rat; assay type: in vitro ADME; conditions: 1 μM
Outline: as §1

[3] = system: PrP^Sc levels in ScN2a-cl3 cells; assay: cells; assay type: cell-based, mouse
CYP1A2 = target: T1, CYP1A2 (Homo sapiens, UniProt P05177); assay: CYP phenotyping in human liver microsomes, furafylline; conditions: NADPH + Furafylline
T1 sequence (P05177 1-516): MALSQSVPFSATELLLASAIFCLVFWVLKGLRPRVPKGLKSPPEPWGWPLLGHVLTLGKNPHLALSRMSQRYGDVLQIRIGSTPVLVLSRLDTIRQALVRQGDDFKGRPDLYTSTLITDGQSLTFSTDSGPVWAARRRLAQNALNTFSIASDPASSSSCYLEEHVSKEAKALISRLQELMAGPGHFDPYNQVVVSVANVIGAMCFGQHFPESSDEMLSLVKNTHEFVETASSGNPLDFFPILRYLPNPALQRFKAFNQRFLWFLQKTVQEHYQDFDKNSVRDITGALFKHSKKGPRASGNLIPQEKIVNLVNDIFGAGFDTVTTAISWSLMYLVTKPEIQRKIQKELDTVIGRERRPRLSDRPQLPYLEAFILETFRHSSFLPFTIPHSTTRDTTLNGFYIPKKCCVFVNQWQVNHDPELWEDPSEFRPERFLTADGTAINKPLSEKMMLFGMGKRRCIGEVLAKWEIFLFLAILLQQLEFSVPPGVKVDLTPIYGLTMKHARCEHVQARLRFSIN

[4] = cell-culture media with 10% FBS, 1 μM
mouse liver microsomes = assay: Hepatic microsomal stability, mouse; assay type: in vitro ADME; conditions: 1 μM
Outline: as §1

[5] = system: human, mouse, rat, and dog liver microsomes; conditions: 10 μM, LC/MS/MS
[6] = mouse brain homogenate, 1 μM, corrected for dilution
CYP3A4 = CYP3A4 (Homo sapiens, UniProt P08684); assay: CYP phenotyping in human liver microsomes, ketoconazole; conditions: NADPH + Ketoconazole
Chain of CYP3A4 (P08684 whole entry): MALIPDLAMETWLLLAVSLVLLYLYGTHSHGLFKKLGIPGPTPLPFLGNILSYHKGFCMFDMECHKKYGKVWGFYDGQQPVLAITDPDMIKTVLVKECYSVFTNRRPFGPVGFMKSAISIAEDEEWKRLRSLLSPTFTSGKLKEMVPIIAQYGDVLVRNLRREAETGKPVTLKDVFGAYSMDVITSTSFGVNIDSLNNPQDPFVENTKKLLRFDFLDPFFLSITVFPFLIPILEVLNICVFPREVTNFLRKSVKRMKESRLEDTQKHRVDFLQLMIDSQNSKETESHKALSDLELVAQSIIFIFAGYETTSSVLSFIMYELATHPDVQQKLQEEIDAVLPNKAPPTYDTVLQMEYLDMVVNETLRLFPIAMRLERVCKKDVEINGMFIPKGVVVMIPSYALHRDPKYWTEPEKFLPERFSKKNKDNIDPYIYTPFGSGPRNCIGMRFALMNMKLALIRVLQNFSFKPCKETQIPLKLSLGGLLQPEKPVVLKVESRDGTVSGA

human plasma = conditions: human plasma, 1 μM
CYP2C9 = CYP2C9 (Homo sapiens, UniProt P11712); assay: CYP phenotyping in human liver microsomes, sulfaphenazole; conditions: NADPH + Sulphaphenazol
Chain of CYP2C9 (P11712 whole entry): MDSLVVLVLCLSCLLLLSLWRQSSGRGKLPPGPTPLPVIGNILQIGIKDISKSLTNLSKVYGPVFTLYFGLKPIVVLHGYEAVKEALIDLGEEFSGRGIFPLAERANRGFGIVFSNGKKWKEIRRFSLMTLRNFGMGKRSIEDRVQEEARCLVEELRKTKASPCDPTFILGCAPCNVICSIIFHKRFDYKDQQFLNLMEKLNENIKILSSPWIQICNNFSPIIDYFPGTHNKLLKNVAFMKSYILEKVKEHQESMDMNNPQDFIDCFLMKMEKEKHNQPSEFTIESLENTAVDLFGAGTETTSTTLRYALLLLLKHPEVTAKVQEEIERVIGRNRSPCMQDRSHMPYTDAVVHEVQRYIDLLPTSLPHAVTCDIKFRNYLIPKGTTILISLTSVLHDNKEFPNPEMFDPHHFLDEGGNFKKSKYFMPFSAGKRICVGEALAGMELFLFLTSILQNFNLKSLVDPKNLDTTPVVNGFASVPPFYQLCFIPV

human liver microsomes [7] = conditions: for Measured Conc.: 60 min
[8] = Single-dose IV PK at 1 mg/kg; assay type: in vivo, FVB mice; conditions: IV 1 mg/kg, plasma
Outline: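 Female FVB mice (~25 g) received 1 mg/kg by tail-vein injection in 10% DMSO in PEG400/water (1:1), 10% DMSO, or 10% ethanol in PEG400/water (1:1). Two mice per time point were killed by CO2 at 5 min and 0.25, 0.5, 1, 2, 4 and 6 h, and heparinized plasma was collected. After protein precipitation, samples were assayed by LC/MS/MS, and parameters came from noncompartmental sparse-sampling analysis.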

CYP2D6 = CYP2D6 (Homo sapiens, UniProt P10635); assay: CYP phenotyping in human liver microsomes, quinidine; conditions: NADPH + Quinidine
Chain of CYP2D6 (P10635 whole entry): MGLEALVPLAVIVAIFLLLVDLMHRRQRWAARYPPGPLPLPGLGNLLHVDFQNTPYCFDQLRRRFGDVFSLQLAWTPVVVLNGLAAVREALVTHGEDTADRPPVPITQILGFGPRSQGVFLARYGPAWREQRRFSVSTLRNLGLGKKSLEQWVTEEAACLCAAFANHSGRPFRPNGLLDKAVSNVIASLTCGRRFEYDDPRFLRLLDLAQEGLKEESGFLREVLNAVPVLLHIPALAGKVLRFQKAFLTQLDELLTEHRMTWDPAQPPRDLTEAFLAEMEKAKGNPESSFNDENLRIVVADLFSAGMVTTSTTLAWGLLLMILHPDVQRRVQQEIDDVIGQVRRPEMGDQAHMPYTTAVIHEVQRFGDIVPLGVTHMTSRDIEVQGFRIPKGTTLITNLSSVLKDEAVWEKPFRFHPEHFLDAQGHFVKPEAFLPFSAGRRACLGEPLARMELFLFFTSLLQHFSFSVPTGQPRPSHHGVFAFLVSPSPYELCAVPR

[9] = Single-dose oral gavage PK at 10 mg/kg; assay type: in vivo, FVB mice; conditions: for AUClast / Cmax: mean ± SD, n = 2
Outline: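 Female FVB mice (~25 g) were dosed at 10 mg/kg by oral gavage in 20% propylene glycol, 5% ethanol, 5% labrosol and 70% PEG400. Two mice per time point were killed by CO2 at 0.25, 0.5, 1, 2, 4, 6 and 24 h. Heparinized plasma and brain (diluted five-fold in water, homogenized) were assayed by LC/MS/MS.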

CYP2C19 [10] = conditions: NADPH + N-3-B
CYP2C19 [11] = target: CYP2C19 (Homo sapiens, UniProt P33261); conditions: NADPH + N-3-B
Chain of CYP2C19 (Homo sapiens, UniProt P33261) (P33261 whole entry): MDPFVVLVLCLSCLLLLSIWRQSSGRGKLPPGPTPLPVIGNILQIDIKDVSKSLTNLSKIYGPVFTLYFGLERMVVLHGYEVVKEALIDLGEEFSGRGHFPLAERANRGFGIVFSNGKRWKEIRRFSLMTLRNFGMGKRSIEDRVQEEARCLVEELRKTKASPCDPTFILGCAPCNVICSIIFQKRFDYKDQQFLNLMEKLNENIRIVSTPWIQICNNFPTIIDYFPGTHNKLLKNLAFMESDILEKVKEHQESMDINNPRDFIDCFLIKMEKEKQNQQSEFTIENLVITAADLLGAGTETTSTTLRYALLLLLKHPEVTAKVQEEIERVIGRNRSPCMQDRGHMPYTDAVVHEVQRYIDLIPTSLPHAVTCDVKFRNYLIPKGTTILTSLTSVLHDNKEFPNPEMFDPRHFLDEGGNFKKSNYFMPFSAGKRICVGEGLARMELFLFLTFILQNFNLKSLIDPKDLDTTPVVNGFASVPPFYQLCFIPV

mouse plasma = conditions: 1 μM
[12] = reversible incubation condition, 1 μM, 60 min
[13] = irreversible incubation condition, maximum metabolism, NADPH/No Inhibitor
[14] = reversible incubation condition, maximum metabolism, NADPH/No Inhibitor

In the case of `Cc1ccc(Nc2nc(-c3ccc(-c4ccccc4)cc3)cs2)nc1` [IND24], the “Solubility Media” value (Media solubility) is reported as over 250 µM, the “% remaining after a 60-min incubation” value (human liver microsomes [1]) is reported as 105% and the t1/2 (human liver microsomes [1]; NADPH) is reported as over 1 h. The “Solubility pH 7.4” value [2] was under 1 μM, the “% remaining after a 60-min incubation” value (rat liver microsomes) was 90% and the t1/2 (rat liver microsomes; NADPH) was over 1 h. For the same molecule, the EC50 [3] was 1270 nM, the EC50 ([3]; read-out: EC50, unbound compound) was 325 nM and the Disappearance % (CYP1A2) was 0 (−23) %. For the same molecule, the “Disappearance % Δ” value (CYP1A2) was 0%, the “Measured Conc.” value (CYP1A2; irreversible incubation condition, 1 μM, 60 min) was 0.766 µM and the “Unbound (%)” value [4] was 26% and 25.7±4.93%. For the same molecule, the “% remaining after a 60-min incubation” value (mouse liver microsomes) was 89%, the t1/2 (mouse liver microsomes; NADPH) was over 1 h and the Metabolites observed [5] was “metabolites M1–M3 and M5 were observed in all of the microsomal assays while M4 was only observed in the dog liver microsomal incubation”. For the same molecule, the “Unbound (%)” value [6] was 8% and 8.20±0.35%, the “CYP? (involvement of CYP3A4)” value (CYP3A4) was “Unlikely (unlikely for values <5)” and the Disappearance % (CYP3A4) was 15%. The “Disappearance % Δ” value (CYP3A4) was 0 (−15) %, the “Measured Conc.” value (CYP3A4; [12]) was 0.557 µM and the “Unbound (%)” value (human plasma) was 4.9% and 4.91±1.03%. For the same molecule, the “CYP? (involvement of CYP2C9)” value (CYP2C9) was “Unlikely (unlikely for values <5)”, the Disappearance % (CYP2C9) was 14% and the “Disappearance % Δ” value (CYP2C9) was 0 (−14) %. For the same molecule, the “Measured Conc.” value (CYP2C9; [12]) was 0.566 µM, the “Metabolism in HLM incubations” value (human liver microsomes [7]; 1 μM, human liver microsomes) was “very little metabolism” and the Disappearance % (human liver microsomes [7]; [13]) was 0 (−18) %. For the same molecule, the “Disappearance % Δ” value (human liver microsomes [7]; [13]) was 0%, the “Measured Conc.” value (human liver microsomes [7]; irreversible incubation condition, maximum metabolism, NADPH/No Inhibitor, 1 μM) was 0.733 µM and the “Measured Conc.” value (human liver microsomes [7]; irreversible incubation condition, negative control, No NADPH/No Inhibitor, 1 μM) was 0.622 µM. For the same molecule, the Disappearance % (human liver microsomes [7]; [14]) was 0%, the “Disappearance % Δ” value (human liver microsomes [7]; [14]) was 0% and the “Measured Conc.” value (human liver microsomes [7]; reversible incubation condition, maximum metabolism, NADPH/No Inhibitor, 1 μM) was 0.655 µM. For the same molecule, the Disappearance % (human liver microsomes [7]; reversible incubation condition, negative control, No NADPH/No Inhibitor) was 0%, the “Measured Conc.” value (human liver microsomes [7]; reversible incubation condition, negative control, No NADPH/No Inhibitor, 1 μM) was 0.654 µM and the tmax [8] was 4.98 min. For the same molecule, the CL ([8]; female FVB mice) was 15.3 mL/min/kg, the Vss ([8]; female FVB mice) was 2.46 L/kg and the AUClast ([8]; mean ± SD, n = 2) was 2.78 ± 1.09 µM·h. For the same molecule, the Cmax ([8]; mean ± SD, n = 2) was 2490 ± 2650 nM, the t1/2 ([8]; 1 mg/kg) was 2.16 h and the “CYP? (involvement of CYP2D6)” value (CYP2D6) was “Unlikely (unlikely for values <5)”. For the same molecule, the Disappearance % (CYP2D6) was 15%, the “Disappearance % Δ” value (CYP2D6) was 0 (−15) % and the “Measured Conc.” value (CYP2D6; [12]) was 0.555 µM. The “%F (absolute oral bioavailability)” value ([9]; PO 10 mg/kg vs IV 1 mg/kg, plasma) was 40% and 40.3%, the tmax ([9]; PO 10 mg/kg, brain) was 4 h and the AUClast ([9]; PO 10 mg/kg, brain) was 29.1 ± 1.24 µM·h. The Cmax ([9]; PO 10 mg/kg, brain) was 2450 ± 740 nM, the t1/2 ([9]; PO 10 mg/kg, plasma) was 4.65 h and the tmax ([9]; PO 10 mg/kg, plasma) was 2 h. The AUClast ([9]; PO 10 mg/kg, plasma) was 11.2 ± 1.31 µM·h, the Cmax ([9]; PO 10 mg/kg, plasma) was 1660 ± 110 nM and the Disappearance % (CYP2C19 [10]) was 18%. The “Measured Conc.” value (CYP2C19 [10]; [12]) was 0.537 µM, the “CYP? (involvement of CYP2C19)” value (CYP2C19 [11]) was “Unlikely (unlikely for values <5)” and the “Disappearance % Δ” value (CYP2C19 [11]) was 0 (−18) %. The “Unbound (%)” value (mouse plasma) was 6.6% and 6.63±1.55%.
